Assay outcomes: PubChem, several laboratories
DAT uptake mod – modulates human dopamine transporter uptake under cocaine; 1.3% of 110,000 active; B-score at 10 µM; LLC-PK1 hDAT cells, [14C]-dopamine uptake with cocaine IC80; actives deviate in either direction; Q01959;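 active means Z score or B-score, a plate-position-corrected score, falls beyond the plate's 99.7% confidence bounds, in either direction; inactive means both scores lie inside the 99.7% bounds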;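 further: scored against the spread of the other compound wells on the same plate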
M1 antagonist – antagonists of rat M1 muscarinic receptor. P08482. CHO-M1 cells, Fluo-4 calcium, ACh EC80 antagonist mode; stronger effect = lower value. B-score at 10 µM. 3.4% of 64,000 active. AID 628;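 active means calcium fluorescence response, raw or row-and-column corrected B-score, differing from the plate sample mean either way at a set confidence level, mostly lower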
BAP1 inh – human BAP1 deubiquitinase inhibition. Q92560. recombinant BAP1, Ub-AMC hydrolysis fluorescence kinetic; stronger effect = lower value. calls only at 20 µM. 0.48% of 72,000 active. AID 436;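 active means activity remaining at or below 50% of control, provided the compound also passes the data quality filters; inactive means the rest, including low values that fail the filters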;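 further: 100% = DMSO wells rate and 0% = substrate alone blank rate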
D1 allo mod – D1 dopamine receptor (human) allosteric modulation. 5.9% of 58,000 active. HEK293 D1, CRE-luciferase, dopamine EC30 potentiation; actives deviate in either direction. B-score at 10 µM;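 active means luminescence count or its row- and column-corrected plate score outside the 99.7% band of the plate's sample wells, on either side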
Target sequence (P21728 whole entry, looked up): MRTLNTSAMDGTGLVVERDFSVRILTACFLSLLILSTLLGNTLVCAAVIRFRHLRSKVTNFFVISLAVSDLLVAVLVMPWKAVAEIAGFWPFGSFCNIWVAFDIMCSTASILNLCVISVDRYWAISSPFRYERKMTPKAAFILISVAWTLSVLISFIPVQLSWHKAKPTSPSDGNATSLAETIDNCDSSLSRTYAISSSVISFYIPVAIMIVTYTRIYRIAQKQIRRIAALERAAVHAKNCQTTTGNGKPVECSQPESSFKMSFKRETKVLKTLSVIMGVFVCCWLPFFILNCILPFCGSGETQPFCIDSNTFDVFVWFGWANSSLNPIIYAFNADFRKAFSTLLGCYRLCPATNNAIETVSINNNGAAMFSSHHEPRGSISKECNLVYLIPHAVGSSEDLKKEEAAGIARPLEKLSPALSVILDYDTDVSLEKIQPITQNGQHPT
HEK293 NFkB inh – lowers PMA/ionomycin-induced NF-kB signal in HEK293 cells | HEK-293 NF-kB luciferase reporter, luminescence | inhibition, % at 3 µM | 0.21% of 62,000 active;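 active means inhibition above the mean of all tested compounds plus 3 SD, cut at about 40% in these data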;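 further: 0% = stimulated DMSO wells and 100% = 10 µM reference inhibitor 5653914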
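System – HEK-293 cells with stable firefly luciferase reporter driven by four HIV NF-kB elements · Doses – one dose, 3 µM · Schedule – 1 h compound pre-incubation, 16 h PMA/ionomycin at 37 °C · Technique – luminescence from luciferase substrate reagent · Measure – percent inhibition normalized per plate to DMSO and reference-inhibitor controls · Replicates – tested once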
M1 ag – agonists of M1 muscarinic receptor | CHO-M1 cells, Fluo-4 calcium fluorescence, agonist mode; stronger effect = higher value | B-score at 10 µM | 3% of 64,000 active;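 active means fluorescence rise, raw or as B-score row- and column-corrected plate score, outside the 99.7% band of its plate's samples, either direction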
Starred values were filed as active, the others as inactive; i = inactive; . = no result shown; + = active, no number. In the library only some 7.2% were active in any assay of this set; here they are far more common.

SMILES	DAT uptake mod	M1 antagonist	BAP1 inh	D1 allo mod	HEK293 NFkB inh	M1 ag
O=C(CN1CCCN(S(=O)(=O)c2ccc(F)cc2)CC1)Nc1ccccc1Br	3.2*	-0.291	i	0.0845	2.1	0.0277
[N-]=[N+]=CC(=O)c1ccnc(C(=O)C=[N+]=[N-])c1	0.0339	1.63*	i	0.976	.	-0.377
CC(C)CC1C(C#N)=C(N)Oc2n[nH]c(-c3ccccc3)c21 (stereo not given)	-0.0104	.	.	.	.	.
Cc1ccc(C)c(N(CC(N)=O)S(C)(=O)=O)c1	-0.0147	2.14*	i	1.03	6.5	0.0671
CC(C)OC(=O)c1c(N)n(CCCN2CCOCC2)c2nc3ccccc3nc12	2.42	.	.	.	.	.
CCCC(C)n1[nH]c(=O)cc1N (stereo not given)	-2.79*	-0.128	i	.	.	0.888
CCCC(C(=O)NC1CCCC1)N(C(=O)Cn1nnc(-c2ccc(C)o2)n1)C1CCCC1 (stereo not given)	0.686	0.451	i	-0.354	7.6	-0.399
COc1ccc2c(c1)CCC1=C2NC(=S)NC1c1cccc(F)c1 (stereo not given)	.	.	i	.	.	.
COc1ccc(OC)c(NC(=O)COC(=O)c2ccc(-n3cnnn3)cc2)c1	0.626	0.0707	i	0.851	8.7	-0.416
O=S(=O)(c1cc(-c2nnc(-c3ccc(Br)cc3)o2)ccc1Br)N1CCCCCC1	3.25*	.	.	.	.	.
COc1cccc(NC(=O)C(=O)N/N=C/c2cc(C)n(-c3ccc(Cl)c(Cl)c3)c2C)c1	-4.76*	.	.	.	.	.
COc1cccc(C2NC(=O)NC(C)=C2C(=O)OCC(C)C)c1 (stereo not given)	.	.	i	.	.	.
Cc1ccccc1-n1c(SCC(N)=O)nc2sc(-c3ccccc3)cc2c1=O	2.97*	.	.	.	.	.
COc1ccc(NC(=S)N2CCN(C/C=C/c3ccccc3)CC2)cc1OC	0.15	.	.	.	.	.
CC(C)(O)C#Cc1ccc(C(=O)N2CCN(C(c3ccccc3)c3ccccc3)CC2)cc1	.	.	i	.	.	.
N#CC1=C(N)NC(SCc2ccc(Cl)cc2)=C(C#N)C12CCCCC2	1.07	-0.531	i	-0.514	.	2.73
CC(O)CNc1nc2ccccc2n1-c1ncnc2sc3c(c12)CCC3 (stereo not given)	2.83*	-1.55	i	0.436	3.8	1.06
CCn1c(=O)cc(OCC(=O)Nc2ccc3c(c2)OCCO3)c2ccccc21	1.05	-0.107	i	-1.17	5.8	0.143
O=C(C1CCC1)N1CCC(c2nc3c(nnn3Cc3c(F)cccc3Cl)c(=O)[nH]2)CC1	2.75*	-1.94	i	0.931	-13.0	-1.3
OCCCn1c(C(CO)Nc2nc(-c3ccc(Cl)cc3)cs2)nc2ccccc21 (stereo not given)	2.49*	.	.	.	.	.
CC(C)=CCC/C(C)=C/CC/C(C)=C/CSc1ccccc1C(=O)O	.	.	+	.	.	.
CCOC(=O)C1C(c2ccccc2)NC(=S)NC1(O)C(F)(F)F (stereo not given)	.	.	i	.	.	.
COc1cccc2c3c(c(C)nc12)CC(C)O3 (stereo not given)	-0.228	0.0255	i	-3.37*	-7.9	0.0486
CCOC(=O)N1CCC(Nc2ncnc3c2cnn3-c2ccc(C)cc2C)CC1	0.356	0.148	i	-3.66*	17.6	-1.64
CC1(C)Cc2c(sc3nc(SCC#N)n(C4CCCCC4)c(=O)c23)CO1	.	0.179	i	25.7*	.	-0.284
SMILES	DAT uptake mod	M1 antagonist	BAP1 inh	D1 allo mod	HEK293 NFkB inh	M1 ag
CCCC(C(=O)NC1CCCC1)N(Cc1cccs1)C(=O)c1snc(C(N)=O)c1N (stereo not given)	-0.286	-0.815	i	-1.42	1.4	4.07*
O=C1c2cccc3cccc(c23)C(=O)N1CCN1CCN(C(=O)C23CC4CC(CC(C4)C2)C3)CC1	.	.	i	.	.	.
O=C(O)c1cc2nc3c(c(C(F)(F)F)n2n1)CCc1ccccc1-3	-0.019	0.338	i	-4.49*	6.0	-0.0188
CC(C)(C)c1ccc(C(=O)Nc2cnccn2)cc1	-0.51	-0.647	i	-3.39*	1.5	0.323
Cc1ccc(S(=O)(=O)NCCOCCNS(=O)(=O)c2ccc(C)cc2)cc1	-0.506	-0.227	i	0.593	1.1	-0.649
OCCn1c(-c2ccc3c(c2)OCO3)csc1=Nc1ccccc1	0.411	-0.48	i	-3.38*	12.5	0.0319
CCCCSc1nc2c(c(=O)[nH]c(=O)n2C)n1C(C)C	.	.	i	.	.	.
